Type in all cases: functional, cell-based
The subject of one assay is KB. Nature of the assay: Cytotoxicity against human KB cells. The gist of the method: (§1)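 Colorimetric cytotoxicity assay following Skehan and co-workers' method. The cells were human KB (epidermoid carcinoma of the mouth), BC1 (breast cancer) and NCI-H187 (small cell lung cancer). Ellipticine and doxorubicin were the reference compounds.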
Another assay concerns NCI-H187. Nature of the assay: Cytotoxicity against human NCI-H187 cells. Summed up: as §1
A short description of assay [1]: (§2) Cytotoxicity against human BC1 cells. The gist of the method:
as §1

A further assay concerns BC1. The assay is described as §2. Summed up:
as §1

In brackets after ≈: the same amount, converted by molar mass. Activity calls are given as the source filed them. The calls are words filed in the database; no cut-off is given here.

Regarding `C=C/C(C)=C\C[C@]1(C)[C@H](C)CC[C@@]23C(=C[C@H](OC(=O)CCC)C[C@@H]12)[C@@H](OC(C)=O)O[C@H]3OC(C)=O` (relative stereo) [CASEARGREWINS E], the IC50 came out at 0.66 µg/mL (≈ 1.35 µM) in the assay with KB, 0.15 µg/mL (≈ 0.307 µM) in the assay on NCI-H187 and 0.91 µg/mL (≈ 1.86 µM) in assay [1].
As for `C=C/C(C)=C\C[C@]1(C)[C@H](C)C[C@H](O)[C@@]23C(=C[C@H](OC(=O)CCC)C[C@@H]12)[C@@H](OC(C)=O)O[C@H]3OC(C)=O` (relative stereo) [CASEARGREWINS F], the outcome in the assay with KB was inactive. The IC50 was determined as 4.72 µg/mL (≈ 9.35 µM) in the assay with NCI-H187 and 0.2 µg/mL (≈ 0.396 µM) in assay [1].
As to `C=C/C(C)=C\C[C@]1(C)[C@H](C)C[C@H](O)[C@@]23C(=C[C@H](OC(=O)CCC)C[C@@H]12)[C@@H](OC)O[C@H]3OC(C)=O` (relative stereo) [CASEARGREWINS G], the IC50 was 0.67 µg/mL (≈ 1.41 µM) in the assay with KB, 5.57 µg/mL (≈ 11.7 µM) in the assay on NCI-H187 and 3.97 µg/mL (≈ 8.33 µM) in assay [1].
As to `C=C/C(C)=C\C[C@]1(C)[C@H](C)CC[C@@]23C(=C[C@H](OC(=O)CCCCC)C[C@@H]12)[C@@H](OC(C)=O)O[C@H]3OC(C)=O` (relative stereo) [CASEARGREWINS H], the figures for the IC50 (in the assay with KB; with NCI-H187; in assay [1]) were 0.88 µg/mL (≈ 1.7 µM), 0.54 µg/mL (≈ 1.05 µM) and 0.21 µg/mL (≈ 0.406 µM), respectively.
For `C=C/C(C)=C\C[C@]1(C)[C@H](C)C[C@H](O)[C@@]23C(=C[C@H](OC(=O)CCCCC)C[C@@H]12)[C@@H](OC(C)=O)O[C@H]3OC(C)=O` (relative stereo) [CASEARGREWINS I] the same measures were 3.04 µg/mL (≈ 5.71 µM), 0.33 µg/mL (≈ 0.62 µM) and 0.36 µg/mL (≈ 0.676 µM).
As for `C=C/C(C)=C\C[C@]1(C)[C@H](C)C[C@H](O)[C@@]23C(=C[C@H](OC(=O)CCCCC)C[C@@H]12)[C@@H](OC)O[C@H]3OC(C)=O` (relative stereo) [CASEARGREWINS J], the outcome with KB was inactive. For the same compound, the results for the IC50 (with NCI-H187; in assay [1]) were 1.22 µg/mL (≈ 2.42 µM) and 0.99 µg/mL (≈ 1.96 µM), respectively.
The matching figures for `C=C/C(C)=C\C[C@]1(C)[C@H](C)[C@@H](O)[C@H](O)[C@@]23C(=C[C@H](OC(=O)CCCCC)C[C@@H]12)[C@@H](OC)O[C@H]3OC(C)=O` (relative stereo) [CASEARGREWINS K]: “inactive”, 5.11 µg/mL (≈ 9.81 µM) and 3.4 µg/mL (≈ 6.53 µM).
Consider `C=C/C(C)=C\C[C@]1(C)[C@H](C)C[C@H](O)[C@@]23C(=C[C@H](OC(=O)CC(C)C)C[C@@H]12)[C@@H](OC(C)=O)O[C@H]3OC(C)=O` (relative stereo) [CASEARGREWINS L], for which the values for the IC50 in the assay with KB and with NCI-H187 were 6 µg/mL (≈ 11.6 µM) and 0.32 µg/mL (≈ 0.617 µM), respectively. The outcome with BC1 was inactive.
Consider `COc1cccc2c1C(=O)c1c(O)c3c(c(O)c1C2=O)C[C@@](O)(C(=O)CO)C[C@@H]3O[C@H]1C[C@H](N)[C@H](O)[C@H](C)O1` [DOXORUBICIN], for which the values for the IC50 (in the assay with KB; in the assay on NCI-H187; in assay [1]) were 0.23 µg/mL (≈ 0.423 µM), 0.048 µg/mL (≈ 0.0883 µM) and 0.13 µg/mL (≈ 0.239 µM), respectively.
On to `Cc1c2ccncc2c(C)c2c1[nH]c1ccccc12` [ELLIPTECINE], for which the IC50 in the assay with KB came out at 0.67 µg/mL (≈ 2.72 µM); in assay [1], 0.13 µg/mL (≈ 0.528 µM).
Consider `C=C/C(C)=C\C[C@]1(C)[C@H](C)[C@@H](O)[C@H](O)[C@@]23C(=C[C@H](OC(=O)CC(C)C)C[C@@H]12)[C@@H](OC(C)=O)O[C@H]3OC(C)=O` [ESCULENTIN B], for which the result in the assay on KB was inactive. In addition, the figures for the IC50 (with NCI-H187; in assay [1]) were 0.68 µg/mL (≈ 1.27 µM) and 0.17 µg/mL (≈ 0.318 µM), respectively.
